Experimental data pooled from the literature.
Protocols differ between the studies behind these lines.
Observed: enzyme activity
Mode: inhibitor
LCK: Tyrosine-protein kinase Lck (LCK, Homo sapiens, UniProt P06239)

| SMILES | target | technique | tested at | remaining activity [%] |
| --- | --- | --- | --- | --- |
| FC(F)c1nc2ccccc2n1-c1nc(N2CCOCC2)nc(N2CCOCC2)n1 | LCK | – | 10 µM | 89 |
| Cc1[nH]c(/C=C2\C(=O)Nc3ccc(F)cc32)c(C)c1C(=O)N[C@H]1CCN(C(=O)N(C)C)C1 | LCK | – | 0.1 µM | 87 |
| Cc1sc(C(=O)NC2COC2)cc1-n1cc(NC(=O)Nc2c(F)cccc2Cl)cn1 | LCK | – | 10 µM | 46.5 |
| Cc1ccc(NC(=O)c2ccc(C)c(C(F)(F)F)c2)cc1C#Cc1nn(C2CCC(O)CC2)c2ncnc(N)c12 (centres unmarked) | LCK | – | 10 µM | 0 |
| Cc1cnc(NC2CCOCC2)nc1-n1cnc(C(=O)NC(CN)c2cc(F)cc(Cl)c2)c1 (centres unmarked) | Tyrosine-protein kinase Lck, phosphorylated (LCK, Homo sapiens, UniProt P06239) | radiometric | 1 µM | 109 |
| CC(C)(O)[C@H]1CC[C@H](Nc2ccc3ncc(-c4cccc(C(F)(F)F)c4)n3n2)CC1 | LCK | – | 1 µM | 11.1 |
| O=C1NC(=O)c2cc(Nc3ccc(F)cc3)c(Nc3ccc(F)cc3)cc21 | LCK | – | 0.5 µM | 98.4 |
| Nc1nc(Nc2ccccc2)sc1C(=O)c1c(F)cccc1F | LCK | – | 10 µM | 49 |
| O=C(Nc1cnn(-c2csc(C(=O)NC3COC3)c2)c1)Nc1ccccc1Cl | LCK | – | 5 µM | 99.1 |
| COc1cc(Cl)c(C(=O)N[C@@H](CN[C@H]2CC[C@@H](N)CC2)Cc2ccc(C#N)cc2)cc1-c1ccc(CN[C@H](C)c2ccc(C)cc2)o1 | LCK | – | 1 µM | 75 |
| COc1cc(Nc2c(C#N)cnc3cc(OCCCN4CCN(C)CC4)c(OC)cc23)c(Cl)cc1Cl | LCK | – | 0.5 µM | 1.88 |
| CC(C)(C)c1nc2c(s1)c1nc(N)ncc1c1ccc(NS(=O)(=O)c3c(F)cccc3F)c(F)c12 | LCK | radiometric | 1 µM | 80 |
| O=c1cc(-c2cccc3c2Sc2ccccc2S3)oc(N2CCOCC2)c1 | LCK | – | 0.5 µM | 98.1 |
| Nc1nc(NC2CCCCC2)sc1C(=O)c1ccccc1 | LCK | – | 10 µM | 86 |
| O=C1Nc2ccc(Cl)cc2C1=Cc1cc(Cl)c(O)c(Cl)c1 | LCK | – | 0.5 µM | 88.2 |
| COc1cc(Nc2cnc(C#N)c(O[C@H](C)CN(C)C)n2)ncc1-c1cnn(C)c1 | LCK | radiometric | 1 µM | 60 |
| Oc1cccc(-c2nc(N3CCOCC3)c3oc4ncccc4c3n2)c1 | LCK | – | 0.5 µM | 98 |
| CCCOc1ccc(OC)c(F)c1C(=O)c1ccc(C(=O)N[C@@H]2CNC[C@H]2NC(=O)c2ccc3[nH]ncc3c2)cc1 | LCK | – | 10 µM | 21 |
| C[S+]([O-])c1ccc(-c2nc(-c3ccncc3)c(-c3ccc(F)cc3)[nH]2)cc1 (centres unmarked) | LCK | – | 0.5 µM | 95 |
| CCN(CC)c1ccc(C2=NNC(=O)CC2C)cc1[N+](=O)[O-] (centres unmarked) | LCK | – | 10 µM | 118 |
